# Assay results published in publication PMC12062833 (RSC Medicinal Chemistry, 2025).
# Assays:
# [1] = system: Pseudomonas aeruginosa (ATCC 9027); experiment: Antibacterial MIC, macrodilution method, P. aeruginosa; type: cell-based; settings: ATCC9027, read-out: MIC P. aeruginosa
# How it was run: (§1)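 CLSI M07-A9 tube macrodilution. Strains were grown overnight on nutrient agar at 37 °C, and colonies were suspended in Mueller-Hinton broth. Inoculum was 1 × 10^6 per mL (5 × 10^5 per mL in test). DMSO stock was 5120 μg/mL. Final concentrations were 256 to […] in 2 mL. Tubes were incubated at 37 °C for 16–20 h. Controls were inoculum with and without 1% DMSO, and broth alone.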
# [2] = system: Klebsiella pneumoniae (ATCC 27736); experiment: Antibacterial MIC, macrodilution method, K. pneumoniae; type: cell-based; settings: ATCC27736, read-out: MIC K. pneumoniae
# How it was run: as §1
# [3] = system: Staphylococcus aureus (ATCC 25923); experiment: Antibacterial MIC, macrodilution method, S. aureus; type: cell-based; settings: ATCC25923, read-out: MIC S. aureus
# How it was run: as §1
# [4] = system: Escherichia coli (ATCC 25922); experiment: Antibacterial MIC, macrodilution method, E. coli; type: cell-based; settings: ATCC25922, read-out: MIC E. coli
# How it was run: as §1
# [5] = system: LN-229 glioblastoma cells; experiment: Antiproliferative assay; type: cell-based; settings: Homo sapiens, LN-229, 72 h, read-out: IC50 LN-229
# How it was run: (§2)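 Adherent lines were seeded at 500 (Capan-1), 1000 (LN-229, HCT-116) or 1500 (NCI-H460) cells/well and dosed after overnight incubation. Suspension lines were seeded at 2500 (HL-60, K-562, Z-138) or 5500 (DND-41) cells/well directly onto compound. Seven 5-fold concentrations ran from 100 to 0.006 μM for 72 h. Viability was read as MTS absorbance at 490 nm after 3 h, and IC50 was derived from OD values. Two independent experiments.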
# [6] = system: Capan-1 pancreatic adenocarcinoma cells; experiment: Antiproliferative assay; type: cell-based; settings: Homo sapiens, CAPAN-1, 72 h, read-out: IC50 Capan-1
# How it was run: as §2
# [7] = system: K-562 chronic myeloid leukemia cells; experiment: Antiproliferative assay; type: cell-based; settings: Homo sapiens, K562, 72 h, read-out: IC50 K-562
# How it was run: as §2
# [8] = system: eight human tumor cell lines; experiment: Antiproliferative assay, span over the panel of tumor cell lines; type: cell-based; settings: 72 h, read-out: IC50 range across tested tumor cell lines
# How it was run: as §2
# [9] = system: HL-60 acute myeloid leukemia cells; experiment: Antiproliferative assay; type: cell-based; settings: Homo sapiens, HL-60, 72 h, read-out: IC50 HL-60
# How it was run: as §2
# [10] = system: NCI-H460 non-small cell lung cancer cells; experiment: Antiproliferative assay; type: cell-based; settings: Homo sapiens, NCI-H460, 72 h, read-out: IC50 NCI-H460
# How it was run: as §2
# [11] = system: HCT-116 colon carcinoma cells; experiment: Antiproliferative assay; type: cell-based; settings: Homo sapiens, HCT-116, 72 h, read-out: IC50 HCT-116
# How it was run: as §2
# salmon sperm DNA = experiment: Fluorescent intercalator displacement; type: binding; settings: tested at 250, 100 and 40 μM; result in words
# How it was run: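 Competitive fluorescence-polarization displacement. Acridine orange (50 nM) and salmon sperm DNA (6 μg/mL) were mixed with test compound at 250, 100 or 40 μM in HEN buffer (10 mM HEPES pH 7.5, 1 mM EDTA, 100 mM NaCl). Mixtures stood 20 min in the dark. mP was normalized to the DMSO control, with mitoxantrone (10 μM) as positive control.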
MIC [1],MIC [2],MIC [3],MIC [4],IC50 [5],IC50 [6],IC50 [7],IC50 [8],IC50 [9],IC50 [10],IC50 [11],"DNA intercalation (acridine orange displacement, fluorescence polarization) (salmon sperm DNA)",Structure (SMILES)
0.5 µg/mL,> 256 µg/mL,0.5 µg/mL,< 0.125 µg/mL,–,–,–,–,–,–,–,–,"O=C(O)c1cn(C2CC2)c2cc(N3CCNCC3)c(F)cc2c1=O [CIP, ciprofloxacin, reference compound]"
–,–,–,–,> 100 µM,≥ 69.1 µM,> 100 µM,37.3 to 79.8 µM,> 100 µM,> 100 µM,> 100 µM,–,"Fc1ccc2nc(-c3ccc(OCCN4CCOCC4)cc3)[nH]c2c1 [Compound 19, 4-(2-(4-(6-Fluoro-1H-benzo[d]imidazol-2-yl)phenoxy)ethyl)morpholine]"
2 µg/mL,256 µg/mL,64 µg/mL,0.5 µg/mL,–,–,–,–,–,–,–,–,"CC(C)(O/N=C(\C(=O)N[C@@H]1C(=O)N2C(C(=O)[O-])=C(C[n+]3ccccc3)CS[C@H]12)c1csc(N)n1)C(=O)O [CAZ, ceftazidime, reference compound]"
> 256 µg/mL,> 256 µg/mL,> 256 µg/mL,> 256 µg/mL,> 100 µM,> 100 µM,> 100 µM,–,> 100 µM,> 100 µM,> 100 µM,–,"O=C(COc1ccc(-c2nc3ccccc3[nH]2)cc1)N1CCOCC1 [Compound 14, 2-(4-(1H-Benzo[d]imidazol-2-yl)phenoxy)-1-morpholinoethan-1-one]"
> 256 µg/mL,> 256 µg/mL,> 256 µg/mL,256 µg/mL,> 100 µM,47.2 ± 0.4 µM,≥ 88 µM,–,≥ 70 µM,> 100 µM,> 100 µM,–,"c1ccc2[nH]c(-c3ccc(OCc4cn(CCN5CCOCC5)nn4)cc3)nc2c1 [Compound 28, 4-(2-(4-((4-(1H-Benzo[d]imidazol-2-yl)phenoxy)methyl)-1H-1,2,3-triazol-1-yl)ethyl)morpholine]"
–,–,–,–,> 100 µM,> 100 µM,> 100 µM,–,> 100 µM,> 100 µM,> 100 µM,–,"O=C(COc1ccc(-c2nc3ccc(F)cc3[nH]2)cc1)N1CCOCC1 [Compound 20, 2-(4-(6-Fluoro-1H-benzo[d]imidazol-2-yl)phenoxy)-1-morpholinoethan-1-one]"
> 256 µg/mL,> 256 µg/mL,> 256 µg/mL,> 256 µg/mL,≥ 65.1 µM,47.7 ± 3.2 µM,38.2 ± 4.5 µM,–,46.4 ± 1.3 µM,52.4 ± 1.3 µM,> 100 µM,–,"CCN(CC)CCOc1ccc(-c2nc3ccccc3[nH]2)cc1 [Compound 12, 2-(4-(1H-Benzo[d]imidazol-2-yl)phenoxy)-N,N-diethylethan-1-amine]"
> 256 µg/mL,> 256 µg/mL,> 256 µg/mL,> 256 µg/mL,51.5 ± 0.1 µM,35.4 ± 2.7 µM,19.1 ± 1.8 µM,–,33.8 ± 3.3 µM,35.9 ± 1.3 µM,49.5 ± 0.4 µM,scored best in the binding assay,"CCN(CC)CCOc1ccc(-c2nc3ccc(F)cc3[nH]2)cc1F [Compound 26, N,N-Diethyl-2-(2-fluoro-4-(6-fluoro-1H-benzo[d]imidazol-2-yl)phenoxy)ethan-1-amine]"
–,–,–,–,> 100 µM,> 100 µM,> 100 µM,–,> 100 µM,> 100 µM,> 100 µM,exhibit clear intercalating properties,"O=C(COc1ccc(-c2nc3ccccc3[nH]2)cc1F)N1CCOCC1 [Compound 22, 2-(4-(1H-Benzo[d]imidazol-2-yl)-2-fluorophenoxy)-1-morpholinoethan-1-one]"
–,–,–,–,> 100 µM,> 100 µM,> 100 µM,–,> 100 µM,> 100 µM,> 100 µM,–,"Fc1cc(-c2nc3ccccc3[nH]2)ccc1OCCN1CCOCC1 [Compound 21, 4-(2-(4-(1H-Benzo[d]imidazol-2-yl)-2-fluorophenoxy)ethyl)morpholine]"
> 256 µg/mL,> 256 µg/mL,> 256 µg/mL,> 256 µg/mL,> 100 µM,42.1 ± 3.7 µM,79.8 ± 1.3 µM,37.3 to 79.8 µM,54.2 ± 4.1 µM,> 100 µM,> 100 µM,–,"c1ccc2[nH]c(-c3ccc(OCCN4CCOCC4)cc3)nc2c1 [Compound 13, 4-(2-(4-(1H-Benzo[d]imidazol-2-yl)phenoxy)ethyl)morpholine]"
> 256 µg/mL,> 256 µg/mL,> 256 µg/mL,> 256 µg/mL,> 100 µM,54.9 ± 5.1 µM,> 100 µM,–,> 100 µM,> 100 µM,> 100 µM,–,"Fc1cc(-c2nc3ccc(Cl)cc3[nH]2)ccc1OCc1cn(CCN2CCOCC2)nn1 [Compound 32, 4-(2-(4-((4-(6-Chloro-1H-benzo[d]imidazol-2-yl)-2-fluorophenoxy)methyl)-1H-1,2,3-triazol-1-yl)ethyl)morpholine]"
> 256 µg/mL,> 256 µg/mL,> 256 µg/mL,> 256 µg/mL,> 100 µM,58.8 ± 1.9 µM,> 100 µM,–,≥ 60.6 µM,46.9 ± 4.4 µM,> 100 µM,–,"Fc1ccc2nc(-c3ccc(OCc4cn(CCN5CCOCC5)nn4)cc3)[nH]c2c1 [Compound 30, 4-(2-(4-((4-(6-Fluoro-1H-benzo[d]imidazol-2-yl)phenoxy)methyl)-1H-1,2,3-triazol-1-yl)ethyl)morpholine]"
–,–,–,–,44.1 ± 5.3 µM,39.1 ± 2.1 µM,27.6 ± 3.3 µM,–,51.9 ± 5.9 µM,37.2 ± 4.3 µM,61.1 ± 0.7 µM,–,"CCN(CC)CCOc1ccc(-c2nc3ccc(F)cc3[nH]2)cc1 [Compound 18, N,N-Diethyl-2-(4-(6-fluoro-1H-benzo[d]imidazol-2-yl)phenoxy)ethan-1-amine]"
> 256 µg/mL,> 256 µg/mL,> 256 µg/mL,256 µg/mL,44 ± 0.8 µM,25.1 ± 3.7 µM,8.7 ± 1.1 µM,–,29.2 ± 2.2 µM,41.3 ± 3.7 µM,47.2 ± 1.8 µM,–,"CCN(CC)CCOc1ccc(-c2nc3ccc(Cl)cc3[nH]2)cc1 [Compound 15, 2-(4-(6-Chloro-1H-benzo[d]imidazol-2-yl)phenoxy)-N,N-diethylethan-1-amine]"
> 256 µg/mL,> 256 µg/mL,> 256 µg/mL,> 256 µg/mL,> 100 µM,> 100 µM,> 100 µM,–,≥ 98.1 µM,> 100 µM,> 100 µM,–,"Clc1ccc2nc(-c3ccc(OCc4cn(CCN5CCOCC5)nn4)cc3)[nH]c2c1 [Compound 29, 4-(2-(4-((4-(6-Chloro-1H-benzo[d]imidazol-2-yl)phenoxy)methyl)-1H-1,2,3-triazol-1-yl)ethyl)morpholine]"
–,–,–,–,0.03 µM,3.4 ± 0.9 µM,4 ± 1.3 µM,–,0.8 ± 0.2 µM,6.1 ± 1.1 µM,3.7 ± 0.3 µM,–,"COc1cc([C@@H]2c3cc4c(cc3[C@@H](O[C@@H]3O[C@@H]5CO[C@@H](C)O[C@H]5[C@H](O)[C@H]3O)[C@H]3COC(=O)[C@H]23)OCO4)cc(OC)c1O [Etoposide, reference compound]"
> 256 µg/mL,> 256 µg/mL,> 256 µg/mL,> 256 µg/mL,> 100 µM,40.6 ± 2.5 µM,73 ± 3 µM,–,66.1 ± 4 µM,> 100 µM,> 100 µM,–,"Fc1cc(-c2nc3ccccc3[nH]2)ccc1OCc1cn(CCN2CCOCC2)nn1 [Compound 31, 4-(2-(4-((4-(1H-Benzo[d]imidazol-2-yl)-2-fluorophenoxy)methyl)-1H-1,2,3-triazol-1-yl)ethyl)morpholine]"
> 256 µg/mL,> 256 µg/mL,> 256 µg/mL,> 256 µg/mL,> 100 µM,47 ± 4.3 µM,29.6 ± 1.9 µM,–,65.1 ± 2.8 µM,> 100 µM,> 100 µM,–,"Fc1ccc2nc(-c3ccc(OCc4cn(CCN5CCOCC5)nn4)c(F)c3)[nH]c2c1 [Compound 33, 4-(2-(4-((2-Fluoro-4-(6-fluoro-1H-benzo[d]imidazol-2-yl)phenoxy)methyl)-1H-1,2,3-triazol-1-yl)ethyl)morpholine]"
